Laboratory results as given in ChEMBL document CHEMBL1140891, “Design, synthesis and biological evaluation of novel stilbene-based antitumor agents” (Bioorg Med Chem, 2009).
Active and inactive are the calls of the source. The calls are words filed in the database; no cut-off is given here.

Experiments:
[1] = Solubility in water; assay type: physicochemical
MDA-MB-231 = test: Cytotoxicity against human MDA-MB-231 cells after 48 hrs by alamar blue assay; assay type: functional, cell-based; settings: MDA-MB-231, 48 h
Outline: (§1)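 MDA-MB231, MiaPaCa2 and SNU423 cells (ATCC) were grown in DMEM, and UCI-101 cells in IMDM. Both media had 10% FBS plus penicillin/streptomycin/glutamine, under 5% CO2. Cells were treated for 48 h at seven concentrations from 0 to 3.0. Alamar Blue was added at 1/10 volume and OD was read at 570 and 600 nm. % growth inhibition versus untreated cells used extinction-coefficient formula; IC50 from three experiments.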

MIA PaCa-2 = test: Cytotoxicity against human MIAPaCa2 cells after 48 hrs by alamar blue assay; assay type: functional, cell-based; settings: MIA PaCa-2, 48 h; outline: as §1
SNU-423 = test: Cytotoxicity against human SNU423 cells after 48 hrs by alamar blue assay; assay type: functional, cell-based; settings: SNU-423, 48 h; outline: as §1
[2] = Cytotoxicity against human UCI101 cells after 48 hrs by alamar blue assay; assay type: functional, cell-based; settings: UCI101, 48 h; outline: as §1
HL-60 = test: Induction of apoptosis in human HL60 cells by flow cytometry; assay type: functional, cell-based
[3] = Inhibition of tubulin without microtubule associated protein polymerization at 5 uM after 60 mins

Row | Compound | solubility [1] [µg/mL] | IC50 (MDA-MB-231) [µM] | IC50 (MIA PaCa-2) [µM] | IC50 (SNU-423) [µM] | IC50 [2] [µM] | IC50 (HL-60) [µM] | Activity [3]
1 | COc1cc(/C=C\c2ccc(OC)c(N)c2)cc(OC)c1.O=C(O)C(=O)O | < 1000 | – | – | – | – | – | –
2 | COc1cc(/C=C\c2ccc(OC)c(N)c2)cc(OCCO)c1 | – | 0.08 | 0.18 | 0.2 | 0.15 | – | –
3 | COc1cc(/C=C\c2ccc(OC)c(N)c2)cc(OCC(=O)O)c1 | – | – | – | – | > 10 | – | –
4 | COc1cc(/C=C\c2ccc3cc[nH]c3c2)cc(OC)c1 | – | 0.25 | 0.2 | 0.7 | 0.25 | – | –
5 | COc1cc(/C=C\c2ccc(OC)c(NC(=O)OCCN3CCOCC3)c2)cc(OC)c1 [listing 1 of 2 here] | < 1000 | – | – | – | – | – | –
6 | COc1cc(/C=C\c2ccc3[nH]ccc3c2)cc(OC)c1 | – | 0.25 | 0.2 | 0.7 | 0.25 | – | –
7 | COc1cc(/C=C\c2ccc(OC)c(NC(=O)OCCN3CCOCC3)c2)cc(OC)c1.O=C(O)C(=O)O | 5900 | – | – | – | – | – | –
8 | COc1cc(/C=C\c2ccc(OC)c(NC(=O)OCCN3CCOCC3)c2)cc(OC)c1 [listing 2 of 2 here] | – | – | – | 5 | 5 | – | –
9 | COc1ccc(/C=C\c2ccc3c(ccn3C)c2)cc1N | < 1000 | – | – | – | 0.2 | – | –
10 | COc1cc(/C=C\c2ccc(OC)c(O)c2)cc(OC)c1 | – | – | – | 0.015 | 0.03 | 0.03 | –
11 | COc1cc2c(c(OC)c1OC)-c1ccc(OC)c(=O)cc1[C@@H](NC(C)=O)CC2 [COLCHICINE] | – | 0.02 | 0.025 | 0.025 | 0.03 | – | Active
12 | COc1ccc(/C=C\c2cc(OC)c(OC)c(OC)c2)cc1O [COMBRETASTATIN A4] | – | 0.004 | 0.008 | 0.006 | 0.002 | – | –
13 | COc1cc(/C=C\c2ccc(OC)c(N)c2)cc(OC(C)C)c1 | – | – | – | – | 0.1 | – | –
14 | COc1cc(/C=C\c2ccc(OC)c(N)c2)cc(OC)c1 [listing 1 of 2 here] | – | – | – | – | – | – | Active
15 | COc1cc(/C=C\c2ccc3ccn(C)c3c2)cc(OC)c1 | – | – | – | – | 0.22 | – | –
16 | COc1cc(/C=C\c2ccc(OC)c(N)c2)cc(OC)c1 [listing 2 of 2 here] | < 1000 | – | – | – | – | – | –
17 | COc1cc(/C=C\c2ccc3c(ccn3C)c2)cc(OC)c1 | < 1000 | 0.08 | 0.08 | 0.03 | 0.04 | – | –
18 | COc1cc(/C=C\c2ccc(OC)c(NC(=O)OCCOCCOCCO)c2)cc(OC)c1 | – | – | – | – | > 10 | – | –
19 | COc1cc(/C=C\c2ccc3[nH]cnc3c2)cc(OC)c1 | – | 0.8 | 0.8 | 1 | 0.26 | – | –
20 | C=CCOc1cc(/C=C\c2ccc(OC)c(N)c2)cc(OC)c1 | – | – | – | – | 0.2 | – | –
21 | COc1cc(/C=C\c2ccc(OC)c(N)c2)cc(OC)c1.Cl | 6000 | 0.03 | 0.04 | 0.03 | 0.03 | 0.03 | –
22 | COc1ccc(/C=C\c2ccc3[nH]ccc3c2)cc1N | – | – | – | – | 5 | – | –
23 | COc1cc(/C=C\c2ccc(OC)c(NC(=O)NCCN3CCOCC3)c2)cc(OC)c1 | – | – | – | – | > 10 | – | –
24 | CCOc1cc(/C=C\c2ccc(OC)c(N)c2)cc(OC)c1 | – | – | – | – | 0.08 | – | Active
25 | CC[C@]1(O)C[C@H]2CN(CCc3c([nH]c4ccccc34)[C@@](C(=O)OC)(c3cc4c(cc3OC)N(C=O)[C@H]3[C@@](O)(C(=O)OC)[C@H](OC(C)=O)[C@]5(CC)C=CCN6CC[C@]43[C@@H]65)C2)C1 [VINCRISTINE] | – | 0.015 | 0.015 | 0.01 | 0.02 | – | –
26 | COc1cc(O)cc(/C=C\c2ccc(OC)c(N)c2)c1 | – | 0.8 | 0.7 | 2 | 0.8 | – | Active
